Results taken from ChEMBL document CHEMBL1121524, “Studies of hypolipidemic agents. 1. Synthesis and hypolipidemic activities of alkoxycinnamic acid derivatives” (1980).

Key:
Rattus norvegicus [1] = organism: Rattus norvegicus; test: Hypolipidemic activity expressed as percentage decrease in triglyceride in rat, at dosage of 50 mg for 7 days; format: functional
In short: (§1)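 Male Sprague-Dawley rats, 4 weeks old, kept on CE-2 chow for at least 1 week, then grouped (generally five per group). Compound was mixed into CE-2 powder and fed ad libitum for the stated period; controls received plain CE-2 powder. Diet level is given as mg/100 g (mg%), about equal to mg/kg/day. Total serum triglyceride was measured by the Ryan and Rasho method and reported as percent depression versus control group mean. Significance was p < 0.05.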

Rattus norvegicus [2] = organism: Rattus norvegicus; test: Tested for the hypolipidemic activity, expressed as percent decrease in serum cholesterol in rat, at dosage of 50 mg for 7 days; format: functional
In short: as §1, with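 “cholesterol” for “triglyceride”, “Zak et al.” for “Ryan and Rasho”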

SMILES	Decrease (Rattus norvegicus [1])	Decrease (Rattus norvegicus [2])
CCCCCCCCCCCCCOc1ccc(/C=C(\C)C(=O)O)cc1	-4%	13%
CCCCCCCCCCOc1ccc(/C=C(\C)C(=O)O)cc1	43%	16%
CCCCCCCCCCCCCCCCOc1ccc(/C=C(\C)C(=O)Oc2ccccc2)cc1	46%	12%
CCCCCCCCCCCCOc1ccc(/C=C(\C)C(=O)OCc2cccnc2)cc1	60%	24%
CCCCCCCCCCCCCCCCCCOc1ccc(/C=C(\C)C(=O)OCCCO)cc1	14%	13%
CCCCCCCCOc1ccc(/C=C(\C)C(=O)OCc2ccccc2)cc1	18%	5%
CCCCCCCCOc1ccc(/C=C(\C)C(=O)O)cc1	8%	10%
CCCCCCCCCCCCCOc1ccc(/C=C(\C)C(=O)OCC(O)CO)cc1 (centres undefined)	53%	30%
C=C(C)C(=O)OCCOC(=O)/C(C)=C/c1ccc(OCCCCCCCCCCCC)cc1	43%	17%
CCCCCCCCCCCCOc1ccc(/C=C(\C)C(=O)OCCCl)cc1	42%	21%
CCCCCCCCCCCCCCCCCCOc1ccc(/C=C(\C)C(=O)O)cc1	-54%	-12%
CCCCCCCCCCCCCCOc1ccc(/C=C/C(=O)OCCO)cc1	24%	10%
CCCCCCCCCCCCCCCCCCOc1ccc(/C=C/C(=O)O)cc1	9%	0%
CCCCCCCCCCCCCCOc1ccc(/C(C)=C/C(=O)O)cc1	41%	5%
CCCCCCCCCCCCOc1ccc(/C=C/C(=O)O)cc1	52%	15%
CCCCCCCCCCCCOc1ccc(/C=C/C(=O)OCC(O)CO)cc1 (centres undefined)	38%	17%

SMILES	Decrease (Rattus norvegicus [1])	Decrease (Rattus norvegicus [2])
CCCCCCCCCCCCCCCCOC(=O)/C=C/c1ccc(OCCCCCCCCCCCCCCCC)cc1	27%	11%
CCCCCCCCCCCCCCCCCCOc1ccc(/C=C(\C)C(=O)OCC(O)CO)cc1 (centres undefined)	3%	-1%
C=C(C)C(=O)OCCOC(=O)/C=C/c1ccc(OCCCC)cc1	17%	9%
CCCCCCCCCCCCCCOc1ccc(/C=C(\C)C(=O)OCC2COC(C)(C)O2)cc1 (centres undefined)	2%	9%
CCCCCCCCCCCCCCOc1ccccc1/C=C(\C)C(=O)O	7%	-9%
CCCCCCCCCCCCCCOc1ccc(/C=C/C(=O)OCCCl)cc1	-1%	11%
CCCCCCCCCCCCOc1ccc(/C=C(\C)C(=O)OCC(COC(=O)c2ccccc2)OC(=O)c2ccccc2)cc1 (centres undefined)	47%	3%
CCCCCCCCCCCCCCOc1ccc(/C=C/C(=O)OCC(O)CO)cc1 (centres undefined)	24%	26%
CCCCCCCCCCCCCCOc1cccc(/C=C(\C)C(=O)O)c1	-11%	-1%
CCCCCCCCCCCCCCOc1ccc(/C=C(\C)C(=O)OCCOC(=O)/C(C)=C/c2ccc(OCCCCCCCCCCCCCC)cc2)cc1	-9%	-1%
C/C(=C\c1ccc(-c2ccc(Cl)cc2)cc1)C(=O)OCC(O)CO (centres undefined)	18%	11%
CCCCCCCCCCCCOc1ccc(/C=C(\C)C(=O)OCCS(=O)(=O)[O-])cc1.[Na+]	63%	27%
C/C(=C\c1ccc(-c2ccccc2)cc1)C(=O)OCC(O)CO (centres undefined)	-17%	16%
CCCCCCCCCCCCCCCCOc1ccc(/C=C/C(=O)OCC(COC(=O)CCC)OC(=O)CCC)cc1 (centres undefined)	36%	8%
CCCCCCCCCCCCCCOc1ccc(/C=C(\C)C(=O)OCC(O)CO)cc1 (stereo in doubt; 98)	9%	-2%
CCCCCCCCCCCCOc1ccc(/C=C/C(=O)OCCCl)cc1	46%	16%
